# Measurements collected from several papers.
# Each line is one published result; the experiments were not run side by side.
# PIK3C2B: Phosphatidylinositol 4-phosphate 3-kinase C2 domain-containing subunit beta (PIK3C2B, Homo sapiens, UniProt O00750)
# PDE5A: cGMP-specific 3',5'-cyclic phosphodiesterase (PDE5A, Homo sapiens, UniProt O76074)
# BRD3 BD2: Bromodomain-containing protein 3, BD2 (BRD3, Homo sapiens, UniProt Q15059)
# TRIM24: Transcription intermediary factor 1-alpha (TRIM24, Homo sapiens, UniProt O15164)
# KDM1A: Lysine-specific histone demethylase 1A (KDM1A, Homo sapiens, UniProt O60341)
SMILES,target,assay,setting,quantity,value
Cc1ccc(C(=O)Nc2ccc(CN3CCN(C)CC3)c(C(F)(F)F)c2)cc1C#Cc1cnc2cccnn12,PIK3C2B,"enzyme activity, inhibitor",23.5 nM,remaining activity,90%
CC(C)(C)N1C(=O)[C@H]2Cc3c([nH]c4ccccc34)[C@H](c3cccnc3)N2C1=O,PDE5A,"enzyme activity, inhibitor, FP",50 µM,inhibition,89%
Cc1cc2c(cc1N1C(=O)c3cccc4c(Cl)ccc(c34)C1=O)n(C)c(=O)n2C,BRD3 BD2,"thermal stability, DSF",10 µM,ΔTm,0.1 °C
Oc1ccc(-c2nc(-c3ccncc3)c(-c3ccc(F)cc3)[nH]2)cc1,TRIM24,"thermal stability, DSF",10 µM,ΔTm,-0.23 °C
CN1CCN(C(=O)[C@H](CCCN[C@@H]2C[C@H]2c2ccc(F)cc2)NC(=O)c2ccc(-n3ccnn3)cc2)CC1,KDM1A,"enzyme activity, inhibitor",,kinact,0.018 s⁻¹
CC(=O)N[C@H](C(=O)N[C@H](C(=O)N[C@@H](Cc1ccccc1)C(=O)N[C@H](C(=O)N[C@@H](CO)C(=O)N[C@@H](Cc1c[nH]c2ccccc12)C(=O)N[C@@H](CCC(=O)O)C(=O)N[C@@H](CCC(=O)O)C(=O)N[C@@H](Cc1ccc(O)cc1)C(=O)N[C@@H](CC(C)C)C(=O)N[C@@H](CC(=O)O)C(=O)N[C@@H](Cc1c[nH]c2ccccc12)C(=O)N[C@H](C(N)=O)C(C)C)[C@@H](C)O)C(C)C)[C@@H](C)O,"Proprotein convertase subtilisin/kexin type 9 (PCSK9, Homo sapiens, UniProt Q8NBP7)","binding, SPR",,kon,260000 M⁻¹ s⁻¹
Cc1cnc(Nc2ccc(OCCN3CCCC3)cc2)nc1Nc1cccc(S(=O)(=O)NC(C)(C)C)c1,BRD3 BD2,"thermal stability, DSF",10 µM,ΔTm,3.4 °C
COC(=O)[C@@H]1Cc2c([nH]c3ccccc23)[C@H](c2ccc(OC)c(OC)c2)N1C(=O)CCl,PDE5A,"enzyme activity, inhibitor, FP",50 µM,inhibition,48%
Nc1ncnc2occ(-c3ccc(NC(=O)Nc4cc(C(F)(F)F)ccc4F)cc3)c12,PIK3C2B,"enzyme activity, inhibitor",20 µM,remaining activity,99%
O=C(O)c1ccc(CN2CCC(CN[C@@H]3C[C@H]3c3ccccc3)CC2)cc1,KDM1A,"enzyme activity, inhibitor",,kinact,0.013 s⁻¹
NS(=O)(=O)c1ccc(Nc2nc(-c3ccc(F)cc3)c3ccccc3n2)cc1,"ATPase family AAA domain-containing protein 2B (ATAD2B, Homo sapiens, UniProt Q9ULI0)","binding, competition with immobilised ligand",1 µM,remaining binding,76%
C[S+]([O-])c1ccc(-c2nc(-c3ccncc3)c(-c3ccc(F)cc3)[nH]2)cc1 (stereo not shown),TRIM24,"thermal stability, DSF",10 µM,ΔTm,1.4 °C
O=C(c1ccc(F)cc1)N(Cc1ccccc1)C1CCCCC1,"Endothelin-1 receptor (EDNRA, Homo sapiens, UniProt P25101)",cell-free assay,10 µM,inhibition,0%
